Measurements collected from several papers.
Each line is one published result; the experiments were not run side by side.
Target: Tyrosine-protein kinase Tec (TEC, Homo sapiens, UniProt P42680)
Sequence (P42680 1-631, as in one of the studies): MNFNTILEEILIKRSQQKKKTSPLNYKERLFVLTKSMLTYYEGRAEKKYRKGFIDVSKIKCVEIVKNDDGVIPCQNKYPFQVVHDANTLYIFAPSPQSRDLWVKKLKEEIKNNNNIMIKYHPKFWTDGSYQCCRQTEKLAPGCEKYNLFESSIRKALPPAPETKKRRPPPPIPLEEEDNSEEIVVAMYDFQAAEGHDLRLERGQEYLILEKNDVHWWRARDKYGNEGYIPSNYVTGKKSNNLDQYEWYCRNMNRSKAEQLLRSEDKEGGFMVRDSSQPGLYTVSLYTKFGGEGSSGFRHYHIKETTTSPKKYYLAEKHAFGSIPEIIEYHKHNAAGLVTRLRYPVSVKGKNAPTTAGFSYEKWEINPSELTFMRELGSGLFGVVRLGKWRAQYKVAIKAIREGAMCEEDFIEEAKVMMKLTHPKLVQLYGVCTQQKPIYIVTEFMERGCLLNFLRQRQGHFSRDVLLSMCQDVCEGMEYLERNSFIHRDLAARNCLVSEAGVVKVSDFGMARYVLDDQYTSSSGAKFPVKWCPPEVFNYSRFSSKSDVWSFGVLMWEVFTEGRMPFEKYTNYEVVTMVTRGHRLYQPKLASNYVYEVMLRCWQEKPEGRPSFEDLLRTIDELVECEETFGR

N[C@@H]1CCN(c2nccc(-c3cnn4ncccc34)n2)C1 — remaining binding (binding; 1 µM): 95%
O=C(NCCCN1CCOCC1)c1ccc(Nc2ncc(Cl)c(-c3ccc(Cl)s3)n2)cc1 — remaining binding (binding; competition with immobilised ligand; 1 µM): 100%
O=C(NCC1CCOCC1)c1n[nH]cc1NC(=O)c1c(F)cccc1F — remaining binding (binding; competition with immobilised ligand; 1 µM): 100%
Cc1cnc(Nc2ccc(C(=O)N3CCC(N4CCCC4)CC3)cc2)nc1-c1cc2ccccc2s1 — remaining binding (binding; competition with immobilised ligand; 1 µM): 100%
CNC(=O)[C@@H]1CC[C@@H](n2c(-c3ccc4cnccc4c3)nc3ccc(C(=O)NCc4cccc(C(N)=O)c4)cc32)C1 — remaining binding (binding; competition with immobilised ligand; 1 µM): 100%
CCN1CCN(Cc2ccc(C(=O)Nc3ccc(C)c(Oc4ccc5c(c4)CC(=O)N5)c3)cc2C(F)(F)F)CC1 — remaining binding (binding; competition with immobilised ligand; 1 µM): 98%
O=C(c1ccc(Nc2ncc(Cl)c(-c3ccc(Cl)s3)n2)cc1)N1CCC(N2CCCC2)CC1 — remaining binding (binding; competition with immobilised ligand; 1 µM): 100%
CCCCN(CCCC)C(=O)CN1C[C@@H](c2cc(OC)c3c(c2)OCO3)[C@H](C(=O)O)[C@H]1CC(C)(C)CCC — remaining binding (cell-free assay; competition with immobilised ligand; 1 µM): 100%
COc1cnc(Nc2cccc(S(N)(=O)=O)c2)nc1N1CCN(c2ccccc2)CC1 — remaining binding (binding; competition with immobilised ligand; 1 µM): 85%
CN(C)c1ncc(F)c(-c2cnn3ncccc23)n1 — remaining binding (binding; 1 µM): 100%
CSc1cccnc1N1CCN(Cc2nc3ccccc3[nH]2)CC1 — remaining binding (binding; competition with immobilised ligand; 1 µM): 90%
CN(CCCC(F)(F)F)c1nccc(-c2cnn3ncccc23)n1 — remaining binding (binding; 1 µM): 97%
FC(F)(F)Oc1cccc(-c2cnc3ccc(-c4ccncc4)nn23)c1 — remaining binding (binding; competition with immobilised ligand; 5 µM): 99%
O=C(Nc1cccnn1)N1CCC(=Cc2cccc(Oc3ccc(C(F)(F)F)cn3)c2)CC1 — remaining binding (cell-free assay; competition with immobilised ligand; 1 µM): 100%
C[C@@H]1CCN(c2nccc(-c3cnn4ncccc34)n2)C1 — remaining binding (binding; 1 µM): 90%
COc1ccc2c(O[C@@H]3C[C@H]4C(=O)N[C@]5(C(=O)O)CC5/C=C\CCCCC[C@H](NC(=O)OC5CCCC5)C(=O)N4C3)cc(-c3csc(NC(=O)C(C)C)n3)nc2c1C (stereo partly drawn) — remaining binding (cell-free assay; competition with immobilised ligand; 1 µM): 100%
CN(C)c1nccc(-c2cnn3ncccc23)n1 — remaining binding (binding; 1 µM): 90%
CN(C(=O)c1ccccc1)c1cc(N(C)c2ccc3c(c2)CCc2ccc(C(=O)NCCN4CCOCC4)cc2C3=O)ccc1F — remaining binding (cell-free assay; competition with immobilised ligand; 1 µM): 100%
c1cnn2ncc(-c3ccnc(N4CCC45COC5)n3)c2c1 — remaining binding (binding; 1 µM): 99%
CCS(=O)(=O)c1cc2cc(C[C@@](O)(CC(C)(C)c3ccc(F)cc3C(N)=O)C(F)(F)F)[nH]c2cn1 — remaining binding (cell-free assay; competition with immobilised ligand; 1 µM): 100%
Nc1ncc2c(n1)-c1c([nH]c3ccc(C#CC4CC4)cc13)CCCC2 — remaining binding (binding; competition with immobilised ligand; 1 µM): 100%
